ChEMBL document CHEMBL1629545, “A morpholino oligomer targeting highly conserved internal ribosome entry site sequence is able to inhibit multiple species of picornavirus” (Antimicrob Agents Chemother, 2008)

Experiments:
Format in all cases: cell-based
HeLa = assay: Cytotoxicity against human HeLa cells at 1 to 10 uM after 24 hrs by MTS assay
Summary of the method: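 HeLa cells at ~80% confluence, uninfected, exposed to 1–100 μM PPMO or water (mock) in serum-free DMEM-F-12 (1:1) for 24 h. MTS reagent was added for 4 h and absorbance read at 492 nm. Viability was expressed as percent of water-treated cells (set to 100%), averaged over 12 wells.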

SK-N-MC = assay: Cytotoxicity against human SK-N-MC cell at 10 uM after 24 hrs by MTS assay
Vero = assay: Cytotoxicity against African green monkey Vero cells at 10 uM after 24 hrs by MTS assay; settings: chlorocebus sabaeus

Measured: Activity

Cc1cn([C@H]2CN(P(=O)(OC[C@@H]3CN(P(=O)(OC[C@@H]4CN(P(=O)(OC[C@@H]5CN(P(=O)(OC[C@@H]6CN(P(=O)(OC[C@@H]7CNC[C@H](n8cnc9c(=O)[nH]c(N)nc98)O7)N(C)C)C[C@H](n7ccc(N)nc7=O)O6)N(C)C)C[C@H](n6cnc7c(N)ncnc76)O5)N(C)C)C[C@H](n5cnc6c(N)ncnc65)O4)N(C)C)C[C@H](n4ccc(N)nc4=O)O3)N(C)C)C[C@@H](COP(=O)(N(C)C)N3C[C@@H](COP(=O)(N(C)C)N4C[C@@H](COP(=O)(N(C)C)N5C[C@@H](COP(=O)(N(C)C)N6C[C@@H](COP(=O)(N(C)C)N7C[C@@H](COP(=O)(N(C)C)N8C[C@@H](COP(=O)(N(C)C)N9C[C@@H](COP(=O)(N(C)C)N%10C[C@@H](COP(=O)(N(C)C)N%11C[C@@H](COP(=O)(N(C)C)N%12C[C@@H](COP(=O)(N(C)C)N%13C[C@@H](COP(=O)(N(C)C)N%14C[C@@H](COP(=O)(N(C)C)N%15C[C@@H](COP(=O)(N(C)C)N%16C[C@@H](COP(=O)(N(C)C)N%17C[C@@H](COP(=O)(N(C)C)N%18CCN(C(=O)[C@H](CS)NC(=O)[C@H](Cc%19ccccc%19)NC(=O)[C@H](Cc%19ccccc%19)NC(=O)[C@H](CCCNC(=N)N)NC(=O)[C@H](CCCNC(=N)N)NC(=O)[C@H](CCCNC(=N)N)NC(=O)[C@H](CCCNC(=N)N)NC(=O)[C@H](CCCNC(=N)N)NC(=O)[C@H](CCCNC(=N)N)NC(=O)[C@H](CCCNC(=N)N)NC(=O)[C@H](CCCNC(=N)N)NC(=O)[C@@H](N)CCCNC(=N)N)CC%18)O[C@@H](n%18cnc%19c(=O)[nH]c(N)nc%19%18)C%17)O[C@@H](n%17cc(C)c(=O)[nH]c%17=O)C%16)O[C@@H](n%16ccc(N)nc%16=O)C%15)O[C@@H](n%15cc(C)c(=O)[nH]c%15=O)C%14)O[C@@H](n%14cnc%15c(=O)[nH]c(N)nc%15%14)C%13)O[C@@H](n%13cc(C)c(=O)[nH]c%13=O)C%12)O[C@@H](n%12cc(C)c(=O)[nH]c%12=O)C%11)O[C@@H](n%11cc(C)c(=O)[nH]c%11=O)C%10)O[C@@H](n%10ccc(N)nc%10=O)C9)O[C@@H](n9cnc%10c(=O)[nH]c(N)nc%109)C8)O[C@@H](n8cc(C)c(=O)[nH]c8=O)C7)O[C@@H](n7cc(C)c(=O)[nH]c7=O)C6)O[C@@H](n6cc(C)c(=O)[nH]c6=O)C5)O[C@@H](n5cc(C)c(=O)[nH]c5=O)C4)O[C@@H](n4ccc(N)nc4=O)C3)O2)c(=O)[nH]c1=O (some centres undefined)
Non-toxic: all assays above

Cc1cn([C@H]2CN(P(=O)(OC[C@@H]3CN(P(=O)(OC[C@@H]4CN(P(=O)(OC[C@@H]5CN(P(=O)(OC[C@@H]6CN(P(=O)(OC[C@@H]7CN(P(=O)(OC[C@@H]8CN(P(=O)(OC[C@@H]9CNC[C@H](n%10cnc%11c(=O)[nH]c(N)nc%11%10)O9)N(C)C)C[C@H](n9cnc%10c(N)ncnc%109)O8)N(C)C)C[C@H](n8cnc9c(=O)[nH]c(N)nc98)O7)N(C)C)C[C@H](n7cnc8c(N)ncnc87)O6)N(C)C)C[C@H](n6ccc(N)nc6=O)O5)N(C)C)C[C@H](n5ccc(N)nc5=O)O4)N(C)C)C[C@H](n4cnc5c(N)ncnc54)O3)N(C)C)C[C@@H](COP(=O)(N(C)C)N3C[C@@H](COP(=O)(N(C)C)N4C[C@@H](COP(=O)(N(C)C)N5C[C@@H](COP(=O)(N(C)C)N6C[C@@H](COP(=O)(N(C)C)N7C[C@@H](COP(=O)(N(C)C)N8C[C@@H](COP(=O)(N(C)C)N9C[C@@H](COP(=O)(N(C)C)N%10C[C@@H](COP(=O)(N(C)C)N%11C[C@@H](COP(=O)(N(C)C)N%12C[C@@H](COP(=O)(N(C)C)N%13C[C@@H](COP(=O)(N(C)C)N%14C[C@@H](COP(=O)(N(C)C)N%15C[C@@H](COP(=O)(N(C)C)N%16CCN(C(=O)[C@H](CS)NC(=O)[C@H](Cc%17ccccc%17)NC(=O)[C@H](Cc%17ccccc%17)NC(=O)[C@H](CCCNC(=N)N)NC(=O)[C@H](CCCNC(=N)N)NC(=O)[C@H](CCCNC(=N)N)NC(=O)[C@H](CCCNC(=N)N)NC(=O)[C@H](CCCNC(=N)N)NC(=O)[C@H](CCCNC(=N)N)NC(=O)[C@H](CCCNC(=N)N)NC(=O)[C@H](CCCNC(=N)N)NC(=O)[C@@H](N)CCCNC(=N)N)CC%16)O[C@@H](n%16ccc(N)nc%16=O)C%15)O[C@@H](n%15cnc%16c(N)ncnc%16%15)C%14)O[C@@H](n%14cnc%15c(N)ncnc%15%14)C%13)O[C@@H](n%13cnc%14c(N)ncnc%14%13)C%12)O[C@@H](n%12cnc%13c(=O)[nH]c(N)nc%13%12)C%11)O[C@@H](n%11cnc%12c(=O)[nH]c(N)nc%12%11)C%10)O[C@@H](n%10cc(C)c(=O)[nH]c%10=O)C9)O[C@@H](n9cnc%10c(N)ncnc%109)C8)O[C@@H](n8ccc(N)nc8=O)C7)O[C@@H](n7cnc8c(N)ncnc87)C6)O[C@@H](n6cc(C)c(=O)[nH]c6=O)C5)O[C@@H](n5cnc6c(N)ncnc65)C4)O[C@@H](n4cnc5c(=O)[nH]c(N)nc54)C3)O2)c(=O)[nH]c1=O (some centres undefined)
Non-toxic: all assays above

Cc1cn([C@H]2CNC[C@@H](COP(=O)(N(C)C)N3C[C@@H](COP(=O)(N(C)C)N4C[C@@H](COP(=O)(N(C)C)N5C[C@@H](COP(=O)(N(C)C)N6C[C@@H](COP(=O)(N(C)C)N7C[C@@H](COP(=O)(N(C)C)N8C[C@@H](COP(=O)(N(C)C)N9C[C@@H](COP(=O)(N(C)C)N%10C[C@@H](COP(=O)(N(C)C)N%11C[C@@H](COP(=O)(N(C)C)N%12C[C@@H](COP(=O)(N(C)C)N%13C[C@@H](COP(=O)(N(C)C)N%14C[C@@H](COP(=O)(N(C)C)N%15C[C@@H](COP(=O)(N(C)C)N%16C[C@@H](COP(=O)(N(C)C)N%17C[C@@H](COP(=O)(N(C)C)N%18C[C@@H](COP(=O)(N(C)C)N%19C[C@@H](COP(=O)(N(C)C)N%20C[C@@H](COP(=O)(N(C)C)N%21C[C@@H](COP(=O)(N(C)C)N%22C[C@@H](COP(=O)(N(C)C)N%23CCN(C(=O)[C@H](CS)NC(=O)[C@H](Cc%24ccccc%24)NC(=O)[C@H](Cc%24ccccc%24)NC(=O)[C@H](CCCNC(=N)N)NC(=O)[C@H](CCCNC(=N)N)NC(=O)[C@H](CCCNC(=N)N)NC(=O)[C@H](CCCNC(=N)N)NC(=O)[C@H](CCCNC(=N)N)NC(=O)[C@H](CCCNC(=N)N)NC(=O)[C@H](CCCNC(=N)N)NC(=O)[C@H](CCCNC(=N)N)NC(=O)[C@@H](N)CCCNC(=N)N)CC%23)O[C@@H](n%23cnc%24c(=O)[nH]c(N)nc%24%23)C%22)O[C@@H](n%22cnc%23c(=O)[nH]c(N)nc%23%22)C%21)O[C@@H](n%21ccc(N)nc%21=O)C%20)O[C@@H](n%20cnc%21c(=O)[nH]c(N)nc%21%20)C%19)O[C@@H](n%19cc(C)c(=O)[nH]c%19=O)C%18)O[C@@H](n%18ccc(N)nc%18=O)C%17)O[C@@H](n%17cc(C)c(=O)[nH]c%17=O)C%16)O[C@@H](n%16cc(C)c(=O)[nH]c%16=O)C%15)O[C@@H](n%15ccc(N)nc%15=O)C%14)O[C@@H](n%14ccc(N)nc%14=O)C%13)O[C@@H](n%13cnc%14c(N)ncnc%14%13)C%12)O[C@@H](n%12cc(C)c(=O)[nH]c%12=O)C%11)O[C@@H](n%11cnc%12c(=O)[nH]c(N)nc%12%11)C%10)O[C@@H](n%10cnc%11c(N)ncnc%11%10)C9)O[C@@H](n9cc(C)c(=O)[nH]c9=O)C8)O[C@@H](n8ccc(N)nc8=O)C7)O[C@@H](n7cnc8c(N)ncnc87)C6)O[C@@H](n6ccc(N)nc6=O)C5)O[C@@H](n5cnc6c(N)ncnc65)C4)O[C@@H](n4cnc5c(=O)[nH]c(N)nc54)C3)O2)c(=O)[nH]c1=O (some centres undefined)
Non-toxic: all assays above
